Assay results taken from ChEMBL document CHEMBL2331322, “Synthesis and antimicrobial activity of some new benzo and naphthonitrile derivatives” (2013).
Converted amounts (≈) assume the structure as drawn.

What was measured:
Format in all cases: functional
[1] = test system: Bacillus subtilis; experiment: Antimicrobial activity against Bacillus subtilis at 1 mg/mL after 24 hrs by agar disc diffusion method; details: read-out: DIZ
How it was run: (§1)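 Sterile 5 mm filter paper disks were impregnated with test solution in DMF (1 mg/mL) and placed on agar plates seeded with the test organism, in triplicate. Bacteria were incubated at 37 °C for 24 h and fungi for […] (so in the source). The read-out was the average inhibition zone diameter around the disks, in mm.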

[2] = test system: Botrytis fabae; experiment: Antimicrobial activity against Botrytis fabae after 48 hrs by microdilution susceptibility test
How it was run: (§2)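 MIC was determined by broth microdilution, using Müller–Hinton broth for bacteria and Sabouraud liquid medium for fungi. Stocks were made in DMF and serially diluted twofold. Wells were inoculated at 10⁶ CFU/mL and plates incubated at 36 °C for 24–48 h, with controls included. Only compounds giving agar-diffusion zones >14 mm were tested.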

[3] = test system: Fusarium oxysporum; experiment: Antimicrobial activity against Fusarium oxysporum after 48 hrs by microdilution susceptibility test; how it was run: as §2
[4] = test system: Pseudomonas aeruginosa; experiment: Antimicrobial activity against Pseudomonas aeruginosa after 24 hrs by microdilution susceptibility test; how it was run: as §2
[5] = test system: Escherichia coli; experiment: Antimicrobial activity against Escherichia coli after 24 hrs by microdilution susceptibility test; how it was run: as §2
[6] = test system: Bacillus subtilis; experiment: Antimicrobial activity against Bacillus subtilis after 24 hrs by microdilution susceptibility test; how it was run: as §2
[7] = test system: Bacillus thuringiensis; experiment: Antimicrobial activity against Bacillus thuringiensis after 24 hrs by microdilution susceptibility test; how it was run: as §2
[8] = test system: Botrytis fabae; experiment: Antimicrobial activity against Botrytis fabae at 1 mg/mL […] by agar disc diffusion method; details: read-out: DIZ
[9] = test system: Fusarium oxysporum; experiment: Antimicrobial activity against Fusarium oxysporum at 1 mg/mL after 48 hrs by agar disc diffusion method; details: read-out: DIZ; how it was run: as §1
[10] = test system: Pseudomonas aeruginosa; experiment: Antimicrobial activity against Pseudomonas aeruginosa at 1 mg/mL after 24 hrs by agar disc diffusion method; details: read-out: DIZ; how it was run: as §1
[11] = test system: Escherichia coli; experiment: Antimicrobial activity against Escherichia coli at 1 mg/mL after 24 hrs by agar disc diffusion method; details: read-out: DIZ; how it was run: as §1
[12] = test system: Bacillus thuringiensis; experiment: Antimicrobial activity against Bacillus thuringiensis at 1 mg/mL after 24 hrs by agar disc diffusion method; details: read-out: DIZ; how it was run: as §1

Row | Structure (SMILES) | zone of inhibition at 1000 µg/mL [1] [mm] | MIC [2] [µg/mL] | MIC [3] [µg/mL] | MIC [4] [µg/mL] | MBC [5] [µg/mL] | MIC [5] [µg/mL] | MBC [6] [µg/mL] | MIC [6] [µg/mL] | MIC [7] [µg/mL] | zone of inhibition at 1000 µg/mL [8] [mm] | zone of inhibition at 1000 µg/mL [9] [mm] | zone of inhibition at 1000 µg/mL [10] [mm] | zone of inhibition at 1000 µg/mL [11] [mm] | zone of inhibition at 1000 µg/mL [12] [mm]
1 | Cc1ccc(-n2nc3[nH]c(=N)c4ccccc4c3n2)cc1 | 30 | 50 (≈ 182 µM) | 50 (≈ 182 µM) | 50 (≈ 182 µM) | 200 (≈ 726 µM) | 50 (≈ 182 µM) | 200 (≈ 726 µM) | 50 (≈ 182 µM) | 50 (≈ 182 µM) | 20 | 19 | 15 | 15 | 26
2 | N=c1[nH]c2nn(-c3ccccc3)nc2c2ccccc12 | 33 | 25 (≈ 95.7 µM) | 25 (≈ 95.7 µM) | 50 (≈ 191 µM) | 200 (≈ 765 µM) | 50 (≈ 191 µM) | 200 (≈ 765 µM) | 50 (≈ 191 µM) | 25 (≈ 95.7 µM) | 16 | 20 | 19 | 20 | 37
3 | COc1cc(-c2c(C#N)c(N)c3ccccc3c2C#N)cc(OC)c1OC | 26 | 50 (≈ 139 µM) | 50 (≈ 139 µM) | 100 (≈ 278 µM) | 200 (≈ 557 µM) | 100 (≈ 278 µM) | 200 (≈ 557 µM) | 50 (≈ 139 µM) | 50 (≈ 139 µM) | 28 | 33 | 32 | 35 | 35
4 | CCOC(=O)c1c2[nH]c(=N)c3ccccc3c2nn1-c1ccc(C)cc1 | 32 | 50 (≈ 144 µM) | 50 (≈ 144 µM) | 50 (≈ 144 µM) | 200 (≈ 577 µM) | 50 (≈ 144 µM) | 200 (≈ 577 µM) | 25 (≈ 72.2 µM) | 50 (≈ 144 µM) | 16 | 25 | 15 | 15 | 20
5 | Cc1ccc(/N=N/C(C#N)c2ccccc2C#N)cc1 (stereo unspecified) | 35 | 25 (≈ 96 µM) | 12.5 (≈ 48 µM) | 25 (≈ 96 µM) | 200 (≈ 768 µM) | 25 (≈ 96 µM) | 100 (≈ 384 µM) | 12.5 (≈ 48 µM) | 25 (≈ 96 µM) | 35 | 33 | 16 | 30 | 33
6 | N#Cc1ccccc1C(C#N)/N=N/c1ccc([N+](=O)[O-])cc1 (stereo unspecified) | 43 | 6.25 (≈ 21.5 µM) | 6.25 (≈ 21.5 µM) | 6.25 (≈ 21.5 µM) | 100 (≈ 343 µM) | 6.25 (≈ 21.5 µM) | 50 (≈ 172 µM) | 3.12 (≈ 10.7 µM) | 6.25 (≈ 21.5 µM) | 40 | 41 | 35 | 36 | 37
7 | N#Cc1ccccc1C(/N=N/c1ccccc1)C(N)=O (stereo unspecified) | 37 | 25 (≈ 94.6 µM) | 12.5 (≈ 47.3 µM) | 25 (≈ 94.6 µM) | 200 (≈ 757 µM) | 25 (≈ 94.6 µM) | 100 (≈ 378 µM) | 12.5 (≈ 47.3 µM) | 12.5 (≈ 47.3 µM) | 15 | 27 | 31 | 15 | 37
8 | COc1ccc(C2C(C#N)c3ccccc3C(=N)C2(C#N)C#N)cc1 (stereo unspecified) | 15 | 100 (≈ 306 µM) | 50 (≈ 153 µM) | 100 (≈ 306 µM) | 200 (≈ 613 µM) | 100 (≈ 306 µM) | 200 (≈ 613 µM) | 100 (≈ 306 µM) | 100 (≈ 306 µM) | 20 | 19 | 26 | 31 | 18
9 | CCOC(=O)c1c2[nH]c(=N)c3ccccc3c2nn1-c1ccc(OC)cc1 | 40 | 50 (≈ 138 µM) | 25 (≈ 69 µM) | 50 (≈ 138 µM) | 200 (≈ 552 µM) | 50 (≈ 138 µM) | 200 (≈ 552 µM) | 50 (≈ 138 µM) | 25 (≈ 69 µM) | 19 | 38 | 20 | 30 | 37
10 | COc1ccc(-n2nc3[nH]c(=N)c4ccccc4c3n2)cc1 | 33 | 25 (≈ 85.8 µM) | 25 (≈ 85.8 µM) | 50 (≈ 172 µM) | 200 (≈ 687 µM) | 50 (≈ 172 µM) | 200 (≈ 687 µM) | 50 (≈ 172 µM) | 50 (≈ 172 µM) | 15 | 19 | 15 | 19 | 35
11 | N#Cc1ccccc1C(C#N)/N=N/c1ccc(Cl)cc1 (stereo unspecified) | 42 | 6.25 (≈ 22.3 µM) | 6.25 (≈ 22.3 µM) | 12.5 (≈ 44.5 µM) | 200 (≈ 712 µM) | 6.25 (≈ 22.3 µM) | 50 (≈ 178 µM) | 3.12 (≈ 11.1 µM) | 6.25 (≈ 22.3 µM) | 39 | 38 | 35 | 37 | 38
12 | N#CCc1ccccc1C#N | 15 | 100 (≈ 703 µM) | 50 (≈ 352 µM) | 100 (≈ 703 µM) | 200 (≈ 1410 µM) | 100 (≈ 703 µM) | 200 (≈ 1410 µM) | 100 (≈ 703 µM) | 50 (≈ 352 µM) | 15 | 14 | 15 | 16 | 15
13 | COc1ccc(/N=N/C(C#N)c2ccccc2C#N)cc1 (stereo unspecified) | 39 | 12.5 (≈ 45.2 µM) | 12.5 (≈ 45.2 µM) | 25 (≈ 90.5 µM) | 50 (≈ 181 µM) | 12.5 (≈ 45.2 µM) | 100 (≈ 362 µM) | 6.25 (≈ 22.6 µM) | 12.5 (≈ 45.2 µM) | 38 | 37 | 30 | 35 | 36
14 | CCOC(=O)c1c2[nH]c(=N)c3ccccc3c2nn1-c1ccc([N+](=O)[O-])cc1 | 38 | 50 (≈ 132 µM) | 25 (≈ 66.2 µM) | 50 (≈ 132 µM) | 200 (≈ 530 µM) | 50 (≈ 132 µM) | 200 (≈ 530 µM) | 25 (≈ 66.2 µM) | 25 (≈ 66.2 µM) | 20 | 19 | 16 | 15 | 37
